Assay results published in ChEMBL document CHEMBL1131598, “Synthesis and anticonvulsant activity of a new class of 2-[(arylalky)amino]alkanamide derivatives” (J Med Chem, 1998).

Assays:
Mus musculus [1] = test: Compound was tested for anticonvulsant potency using the 3-MPA (3-mercaptopropionic acid) test in mice upon peroral administration; type: functional; details: po
How it was run: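 Male Crl:CD-1(ICR)BR mice (22-24 g) were dosed orally at 5 mL/kg 60 min before 3-mercaptopropionic acid 60 mg/kg sc, a dose convulsing at least 97% of vehicle-treated mice. The end point was hindlimb tonic extension. ED50 (95% confidence interval) was obtained by probit analysis, with 10-20 animals per dose.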

Mus musculus [2] = test: Anticonvulsant potency using the PTX (picrotoxin) test in mice by peroral administration; type: functional; details: po
Mus musculus [3] = test: Compound was tested for anticonvulsant potency using the STRY (strychnine) test in mice upon peroral administration; type: functional; details: po
Mus musculus [4] = test: Anticonvulsant potency using the intravenous-BIC (bicuculline) test in mice; type: functional
How it was run: (§1)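 Male Crl:CD-1(ICR)BR mice (22-24 g) were dosed orally at 5 mL/kg 60 min before bicuculline 0.6 mg/kg, a dose giving tonic extensor convulsions in at least 97% of vehicle-treated mice. Protection from tonic extension was scored for each mouse. ED50 (95% confidence interval) was obtained by probit analysis, with 10-20 animals per dose.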

[5] = Toxicity using neurological impairment measured by rotarod test in mice; details: mouse, in vivo
How it was run: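 Trained male Crl:CD-1(ICR)BR mice (22-24 g) were dosed orally at 5 mL/kg 60 min before testing on a 3-cm rod rotating at 10 rpm. Falls during a 2-min period were counted. TD50, the dose making 50% of animals fall, was calculated by probit analysis, with 10-20 animals per dose.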

Mus musculus [6] = species: Mus musculus; test: Anticonvulsant potency using the maximal electroshock test in mice; type: functional
How it was run: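 Male mice received intra-aural shocks through clip electrodes (0.7 s, 28 mA, 80 Hz pulse train, 0.4 ms pulses), a stimulus giving hindlimb tonic extension in at least 97% of controls. Compound was given orally 60 min or ip 30 min beforehand, at 5 mL/kg. Protection meant complete suppression of the hindlimb tonic extensor component. ED50 (95% confidence interval) was obtained by probit analysis, with 10-20 animals per dose.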

Mus musculus [7] = test: Compound was tested for anticonvulsant potency using the intravenous-BIC (bicuculline) test in mice; 8 out of 20 mice exhibited anticonvulsant activity; type: functional
Mus musculus [8] = test: Compound was tested for anticonvulsant potency using the intravenous-BIC (bicuculline) test in mice; 0 out of 20 mice exhibited anticonvulsant activity; type: functional
Mus musculus [9] = test: Compound was tested for anticonvulsant potency using the intravenous-BIC (bicuculline) test in mice; compound at 200 mg/kg induced impaired gait, loss of the righting reflex, and impaired breathing; type: functional; how it was run: as §1
Mus musculus [10] = test: Compound was tested for anticonvulsant potency using the intravenous-BIC (bicuculline) test in mice; 5 out of 20 mice exhibited anticonvulsant activity; type: functional
Mus musculus [11] = test: Compound was tested for anticonvulsant potency using the intravenous-BIC (bicuculline) test in mice; 1 out of 10 mice exhibited anticonvulsant activity; type: functional
Mus musculus [12] = test: Compound was tested for anticonvulsant potency using the intravenous-BIC (bicuculline) test in mice; 4 out of 20 mice exhibited anticonvulsant activity; type: functional

| SMILES | ED50 (Mus musculus [4]) | ED50 (Mus musculus [6]) | further results |
| --- | --- | --- | --- |
| C[C@@H](NCc1ccc(OCc2cccc(F)c2)cc1)C(N)=O | 26.9 mg/kg | 8 mg/kg | ED50 (Mus musculus [1]): 21.5 mg/kg; ED50 (Mus musculus [2]): 60.6 mg/kg; ED50 (Mus musculus [3]): 104 mg/kg; TD50 [5]: 626 mg/kg |
| NC(=O)CCNCCc1ccc(OCc2cccc(Cl)c2)cc1 | – | – | ED50 (Mus musculus [7]): > 400 mg/kg |
| C[C@@H](NCc1ccc(OCc2cccnc2)cc1)C(N)=O | – | – | ED50 (Mus musculus [8]): > 400 mg/kg |
| C[C@@H](NCc1ccc(OCCc2ccccc2)cc1)C(N)=O | 24.9 mg/kg | 12.2 mg/kg | TD50 [5]: 1120 mg/kg |
| CNC(=O)[C@@H](NCc1ccc(OCc2ccccc2)cc1)C(C)O (stereo partly drawn) | – | – | ED50 (Mus musculus [9]): 34.2 mg/kg |
| C[C@@H](NCc1ccc(COc2ccccc2)cc1)C(N)=O | 40.3 mg/kg | 10.6 mg/kg | TD50 [5]: 597 mg/kg |
| CNC(=O)[C@@H](CC(C)C)NCc1ccc(OCc2ccccc2)cc1 | 192 mg/kg | – | – |
| CCCCCNCC(N)=O [MILACEMIDE] | 701 mg/kg | – | – |
| NC(=O)CNC(=O)c1ccc(OCc2cccc(Cl)c2)cc1 | – | – | ED50 (Mus musculus [10]): 400 mg/kg |
| CN(CC(N)=O)Cc1ccc(OCc2cccc(Cl)c2)cc1 | 114 mg/kg | 70 mg/kg | – |
| C[C@@H](NCc1ccc(OCc2ccoc2)cc1)C(N)=O | 152 mg/kg | – | – |
| NC(=O)CNCc1ccc(OCc2ccccc2)cc1 | 68.6 mg/kg | 11.5 mg/kg | TD50 [5]: 473 mg/kg |
| Nc1nnc(-c2cccc(Cl)c2Cl)c(N)n1 [LAMOTRIGINE] | 10.2 mg/kg | 2.2 mg/kg | ED50 (Mus musculus [1]): > 40 mg/kg; ED50 (Mus musculus [3]): > 40 mg/kg; TD50 [5]: 84 mg/kg |
| C[C@@H](NCc1ccc(OCC2CCCCC2)cc1)C(N)=O | 131 mg/kg | – | – |
| C[C@H](Nc1ccccc1OCc1ccccc1)C(N)=O | 210 mg/kg | – | – |
| CNC(=O)[C@H](C)NCc1ccc(OCc2ccccc2)cc1 | 8.4 mg/kg | 7 mg/kg | TD50 [5]: 224 mg/kg |
| C[C@@H](NCc1ccc(NC(=O)c2ccccc2)cc1)C(N)=O | – | – | ED50 (Mus musculus [11]): > 400 mg/kg |
| NC(=O)CNCCc1ccc(OCc2cccc(Cl)c2)cc1 | 192 mg/kg | – | – |

| SMILES | ED50 (Mus musculus [4]) | ED50 (Mus musculus [6]) | further results |
| --- | --- | --- | --- |
| CNC(=O)[C@H](CCSC)NCc1ccc(OCc2ccccc2)cc1 | 239 mg/kg | – | – |
| NC(=O)N1c2ccccc2C=Cc2ccccc21 [CARBAMAZEPINE] | 6.7 mg/kg | 9.8 mg/kg | ED50 (Mus musculus [1]): 20.1 mg/kg; ED50 (Mus musculus [2]): 40.6 mg/kg; ED50 (Mus musculus [3]): 43.8 mg/kg; TD50 [5]: 106 mg/kg |
| NC(=O)CNCc1ccccc1 | 490 mg/kg | – | – |
| CCCC(CCC)C(=O)O [VALPROIC ACID] | 414 mg/kg | – | ED50 (Mus musculus [1]): 167 mg/kg; ED50 (Mus musculus [2]): 350 mg/kg; ED50 (Mus musculus [3]): 538 mg/kg; TD50 [5]: 1180 mg/kg |
| CNC(=O)[C@H](CC(C)C)NCc1ccc(OCc2ccccc2)cc1 | – | – | ED50 (Mus musculus [10]): > 100 mg/kg |
| CNC(=O)[C@H](NCc1ccc(OCc2ccccc2)cc1)C(C)O (stereo partly drawn) | – | – | ED50 (Mus musculus [9]): 21 mg/kg |
| NC(=O)CNc1ccc(OCc2cccc(Cl)c2)cc1 | – | – | ED50 (Mus musculus [10]): 400 mg/kg |
| CNC(=O)[C@H](NCc1ccc(OCc2ccccc2)cc1)C(C)C | 112 mg/kg | – | – |
| O=C(O)CNCc1ccc(OCc2cccc(Cl)c2)cc1 | – | – | ED50 (Mus musculus [12]): > 400 mg/kg |
| CC[C@H](NCc1ccc(OCc2ccccc2)cc1)C(N)=O | 119 mg/kg | – | – |
| C[C@@H](NCc1ccc(/C=C/c2ccccc2)cc1)C(N)=O | – | – | ED50 (Mus musculus [10]): 400 mg/kg |
| CNC(=O)[C@H](Cc1ccccc1)NCc1ccc(OCc2ccccc2)cc1 | 61.2 mg/kg | – | – |
| CNC(=O)[C@@H](CO)NCc1ccc(OCc2cccc(C(F)(F)F)c2)cc1 | 19.5 mg/kg | 13.1 mg/kg | TD50 [5]: 750 mg/kg |
| C[C@H](Nc1cccc(OCc2ccccc2)c1)C(N)=O | 79.7 mg/kg | – | – |
| C[C@@H](NCc1ccc(CCc2ccccc2)cc1)C(N)=O | 40.3 mg/kg | 17.8 mg/kg | TD50 [5]: 630 mg/kg |
| C[C@@H](NCc1ccc(CNc2ccccc2)cc1)C(N)=O | 119 mg/kg | – | – |
| CNC(=O)[C@@H](CO)NCc1ccc(OCc2ccccc2)cc1 | – | 22.8 mg/kg | ED50 (Mus musculus [9]): 16.3 mg/kg |
| CN(C)C(=O)CNCc1ccc(OCc2cccc(Cl)c2)cc1 | – | – | ED50 (Mus musculus [9]): 54.2 mg/kg |
